Measurements published in ChEMBL document CHEMBL4316593 (Eur J Med Chem, 2019).
Activity calls are given as the source filed them. The calls are words filed in the database; no cut-off is given here.

Columns and labels:
[1] = tested on: U-87 MG; assay: Induction of DNA damage in human U87 cells assessed as change in BAX gene expression at cytotoxic IC50 measured after 48 hrs […] relative to control; assay type: functional, U-87MG ATCC
Summary of the method: (§1)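 U87 expression profiling. Cells incubated 48hrs at 37°C, 5% CO₂ with the IC₅₀ concentration, alongside a cisplatin and an untreated control, in triplicate. RNA was isolated by one common protocol and profiled. DEGs were called with DESeq2 (q < 0.05, fold change > 1.5) and expressed as fold change versus untreated.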

[2] = Inhibition of RTK/PI3K/AKT/mTOR signaling in human U87 cells assessed as up regulation of KDM5B gene expression at cytotoxic IC50 measured after 48 hrs relative to control; assay type: cell-based; conditions: U-87MG ATCC
Summary of the method: (§2)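 Cells were exposed for 48hrs at 37°C in humidified 5% CO₂ to the compound at its previously determined IC₅₀, with Cisplatin at its IC₅₀ and an untreated negative control alongside. Each condition was run in triplicate. RNA was isolated from all samples by the same protocol. Genes were called differentially expressed by DESeq2 at q-value < 0.05 and fold change > 1.5.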

[3] = tested on: U-87 MG; assay: Cell cycle arrest in human U87 cells assessed as change in MDM2 gene expression at cytotoxic IC50 measured after 48 hrs […] relative to control; assay type: functional, U-87MG ATCC; summary of the method: as §1
[4] = tested on: LN-229; assay: Induction of apoptosis in human LN229 cells assessed as apoptotic cells at cytotoxic IC50 measured after 48 hrs by Annexin V-FITC/propidium iodide staining based flow cytometry (reference value: 29.3%); assay type: functional
[5] = tested on: U-87 MG; assay: Cytotoxicity against human U87 cells assessed as reduction in cell proliferation up to 200 uM by trypan blue dye-based cell counting analysis; assay type: functional; conditions: U-87MG ATCC, TDE = time-dependent effect
Summary of the method: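 U87 cells grown 24hrs, then treated for 5hrs with 0-200 μM. Viability by trypan blue exclusion; mean ± S.E.M, n = 4 per group, one-way ANOVA.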

[6] = Inhibition of RTK/PI3K/AKT/mTOR signaling in human U87 cells assessed as up regulation of phosphofructokinase, platelet gene expression at cytotoxic IC50 measured after 48 hrs relative to control; assay type: cell-based
[7] = Inhibition of RTK/PI3K/AKT/mTOR signaling in human U87 cells assessed as down regulation of POP4 gene expression at cytotoxic IC50 measured after 48 hrs relative to control; assay type: cell-based; conditions: U-87MG ATCC; summary of the method: as §2
[8] = Inhibition of RTK/PI3K/AKT/mTOR signaling in human U87 cells assessed as down regulation of PTGES3 gene expression at cytotoxic IC50 measured after 48 hrs relative to control; assay type: cell-based; conditions: U-87MG ATCC; summary of the method: as §2
[9] = tested on: U-87 MG; assay: Cell cycle arrest in human U87 cells assessed as change in E2F2 gene expression at cytotoxic IC50 measured after 48 hrs […] relative to control; assay type: functional, U-87MG ATCC; summary of the method: as §1
[10] = Inhibition of RTK/PI3K/AKT/mTOR signaling in human U87 cells assessed as up regulation of MORC family CW-type zinc finger 2 gene expression at cytotoxic IC50 measured after 48 hrs relative to control; assay type: cell-based; conditions: U-87MG ATCC; summary of the method: as §2
[11] = Inhibition of RTK/PI3K/AKT/mTOR signaling in human U87 cells assessed as up regulation of isoleucyl-tRNA synthetase gene expression at cytotoxic IC50 measured after 48 hrs relative to control; assay type: cell-based; conditions: U-87MG ATCC
[12] = Inhibition of RTK/PI3K/AKT/mTOR signaling in human U87 cells assessed as down regulation of MAP2 gene expression at cytotoxic IC50 measured after 48 hrs relative to control; assay type: cell-based; conditions: U-87MG ATCC; summary of the method: as §2
[13] = Inhibition of RTK/PI3K/AKT/mTOR signaling in human U87 cells assessed as down regulation of TOMM34 gene expression at cytotoxic IC50 measured after 48 hrs relative to control; assay type: cell-based; conditions: U-87MG ATCC; summary of the method: as §2
[14] = tested on: U-87 MG; assay: Induction of apoptosis in human U87 cells assessed as change in CAPN2 gene expression at cytotoxic IC50 measured after 48 hrs […] relative to control; assay type: functional, U-87MG ATCC
Summary of the method: (§3)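 U87 cells grown in MEM with 10% FBS at 37°C, 5% CO2. Cells exposed to IC50 of test compound for 48 hrs, alongside untreated and cisplatin controls, each condition in triplicate. RNA isolated and profiled; differential expression called with DESeq2 (q-value < 0.05, fold change > 1.5), fold change versus untreated.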

[15] = Inhibition of RTK/PI3K/AKT/mTOR signaling in human U87 cells assessed as up regulation of ETS variant 1 gene expression at cytotoxic IC50 measured after 48 hrs relative to control; assay type: cell-based; conditions: U-87MG ATCC; summary of the method: as §2
[16] = Inhibition of RTK/PI3K/AKT/mTOR signaling in human U87 cells assessed as up regulation of retinoic acid receptor alpha gene expression at cytotoxic IC50 measured after 48 hrs relative to control; assay type: cell-based; conditions: U-87MG ATCC
[17] = Inhibition of RTK/PI3K/AKT/mTOR signaling in human U87 cells assessed as down regulation of FAM222A gene expression at cytotoxic IC50 measured after 48 hrs relative to control; assay type: cell-based; conditions: U-87MG ATCC; summary of the method: as §3
[18] = tested on: LN-229; assay: Cell cycle arrest in human LN229 cells assessed as decrease in accumulation at S-phase at cytotoxic IC50 measured after 48 hrs by propidium iodide staining based fluorescence cell imaging analysis; assay type: functional
Summary of the method: (§4)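 Cell cycle by PI staining. Cells seeded at 1×10^6 and grown overnight at 37°C, 5% CO₂, then exposed for 48hrs at their IC₅₀ concentration, with DMSO and cisplatin controls. Cells were trypsinized, washed in cold PBS and fixed in 70% ethanol at 4°C for 30 min. They were stained with PI in Triton X-100/RNase for 15 min at 37°C and imaged by fluorescence microscopy. Reported as mean ± S.E.M of triplicates.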

[19] = Inhibition of RTK/PI3K/AKT/mTOR signaling in human U87 cells assessed as up regulation of IER3 gene expression at cytotoxic IC50 measured after 48 hrs relative to control; assay type: cell-based; conditions: U-87MG ATCC; summary of the method: as §2
[20] = tested on: LN-229; assay: Cytotoxicity against human LN229 cells assessed as reduction in cell proliferation up to 200 uM by trypan blue dye-based cell counting analysis; assay type: functional; conditions: TDE = time-dependent effect
[21] = Inhibition of RTK/PI3K/AKT/mTOR signaling in human U87 cells assessed as down regulation of NLRC5 gene expression at cytotoxic IC50 measured after 48 hrs relative to control; assay type: cell-based; conditions: U-87MG ATCC; summary of the method: as §2
[22] = tested on: U-87 MG; assay: Cell cycle arrest in human U87 cells assessed as change in CREBBP gene expression at cytotoxic IC50 measured after 48 hrs […] relative to control; assay type: functional, U-87MG ATCC; summary of the method: as §1
[23] = Inhibition of RTK/PI3K/AKT/mTOR signaling in human U87 cells assessed as down regulation of TSPAN33 gene expression at cytotoxic IC50 measured after 48 hrs relative to control; assay type: cell-based; conditions: U-87MG ATCC; summary of the method: as §2
[24] = tested on: U-87 MG; assay: Cell cycle arrest in human U87 cells assessed as accumulation at G1 phase at cytotoxic IC50 measured after 48 hrs by propidium iodide staining based fluorescence cell imaging analysis (reference value: 39.7%); assay type: functional, U-87MG ATCC; summary of the method: as §4
[25] = Inhibition of RTK/PI3K/AKT/mTOR signaling in human U87 cells assessed as down regulation of SIDT2 gene expression at cytotoxic IC50 measured after 48 hrs relative to control; assay type: cell-based; conditions: U-87MG ATCC; summary of the method: as §2
[26] = Inhibition of RTK/PI3K/AKT/mTOR signaling in human U87 cells assessed as up regulation of WW domain containing transcription regulator 1 gene expression at cytotoxic IC50 measured after 48 hrs relative to control; assay type: cell-based; conditions: U-87MG ATCC

Structure (SMILES): CC(=O)C(=NNc1ccccc1C#N)C(C)=O
- fold change (FC) [1]: 2.512
- log2FC [2]: 0.553
- fold change (FC) [3]: 1.471
- Activity [4]: 57.3%
- Activity [5]: Tde
- log2FC [6]: 0.662
- log2FC [7]: -0.816
- log2FC [8]: -0.422
- fold change (FC) [9]: 2.384
- log2FC [10]: 0.946
- log2FC [11]: 1.04
- log2FC [12]: -1.55
- log2FC [13]: -1.47
- log2FC [14]: -1.189
- log2FC [15]: 1.09
- log2FC [16]: 1.04
- log2FC [17]: -1.4
- Activity [18]: Active
- log2FC [19]: 0.384
- Activity [20]: Tde
- log2FC [21]: -1.26
- fold change (FC) [22]: -1.086
- log2FC [23]: -0.666
- Activity [24]: 47.7%
- log2FC [25]: -0.671
- log2FC [26]: 0.981
